# Calls of active or inactive are those of the source. The calls are words filed in the database; no cut-off is given here.
# B1: Beta-lactamase (Pseudomonas luteola), Q670S6 (protein)
# chain: MNVILNRRTFLLASAVVSASYSLGTLAGANRDDASFQDRLAKLEQQLNGRLGVCAIDTANGAQLGYRANERFAMNSTFKVMLASAFLARSQDEPGLLEERLTYTRADLVTYSPVTEKHVSTGMTVAELCAAGIQYSDNTAANVLMKKLGGPEAVTAFARSIGDTHFRLDRWETELNSAIPGDPRDTSTPQAMAMSLQRLALGDMLAADKQHQLQAWLKGNTTGGKRIRAGVPAGWQVGDKTGTGDYGSANDVAILWPPRRAPVVLALYSALENQQAEARNDVLADAARIVAEWVTG
# Key:
# [1] = test system: Pseudomonas luteola; assay: Antimicrobial activity against Pseudomonas luteola LAM expressing blaLUT-1 by Etest method; type: functional
# [2] = test system: Pseudomonas luteola; assay: Antimicrobial activity against Pseudomonas luteola expressing blaLUT-2 to blaLUT-6 by Etest method; type: functional
# [3] = test system: Escherichia coli; assay: Antimicrobial activity against Escherichia coli DH10B transfected with pBK-L3 expressing blaLUT-1 by Etest method; type: functional; settings: K-12 DH10B
# [4] = test system: Pseudomonas luteola; assay: Antimicrobial activity against Pseudomonas luteola by disk diffusion method; type: functional
# In short: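 Disk diffusion panel of 32 antimicrobial drugs tested on P. luteola clinical isolates and the type strain. Isolates were identified by API-20 NE and by sequencing of PCR-amplified rrs and rpoB.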
# [5] = test system: Escherichia coli; assay: Antimicrobial activity against Escherichia coli DH10B by Etest method; type: functional; settings: K-12 DH10B
# [6] = test system: Pseudomonas luteola; assay: Antimicrobial activity against Pseudomonas luteola LAM expressing blaLUT-1 at 2:1 ratio of compound to clavulanic acid by Etest method; type: functional
# [7] = test system: Pseudomonas luteola; assay: Antimicrobial activity against Pseudomonas luteola expressing blaLUT-2 to blaLUT-6 at 2:1 ratio of compound to clavulanic acid by Etest method; type: functional
# [8] = test system: Escherichia coli; assay: Antimicrobial activity against Escherichia coli DH10B transfected with pBK-L3 expressing blaLUT-1 at 2:1 ratio of compound to clavulanic acid by Etest method; type: functional; settings: K-12 DH10B
# [9] = test system: Escherichia coli; assay: Antimicrobial activity against Escherichia coli DH10B at 2:1 ratio of compound to clavulanic acid by Etest method; type: functional; settings: K-12 DH10B
# [10] = test system: Pseudomonas luteola; assay: Antimicrobial activity against Pseudomonas luteola LAM expressing blaLUT-1 by Etest method in presence of 4 ug/ml clavulanic acid; type: functional
# [11] = test system: Pseudomonas luteola; assay: Antimicrobial activity against Pseudomonas luteola expressing blaLUT-2 to blaLUT-6 by Etest method in presence of 4 ug/ml clavulanic acid; type: functional
# [12] = test system: Escherichia coli; assay: Antimicrobial activity against Escherichia coli DH10B by Etest method in presence of 4 ug/ml clavulanic acid; type: functional; settings: K-12 DH10B
# [13] = test system: Escherichia coli; assay: microbe, parasite or virus in culture; settings: K-12 DH10B
# [14] = test system: Pseudomonas luteola; assay: Antimicrobial activity against Pseudomonas luteola by Etest method; type: functional
# [15] = test system: Pseudomonas luteola; assay: Antimicrobial activity against Pseudomonas luteola LAM expressing blaLUT-1 by Etest method in presence of 4 ug/ml Tazobactam; type: functional
# [16] = test system: Pseudomonas luteola; assay: Antimicrobial activity against Pseudomonas luteola expressing blaLUT-2 to blaLUT-6 by Etest method in presence of 4 ug/ml Tazobactam; type: functional
# [17] = test system: Escherichia coli; assay: Antimicrobial activity against Escherichia coli DH10B transfected with pBK-L3 expressing blaLUT-1 by Etest method in presence of 4 ug/ml Tazobactam; type: functional; settings: K-12 DH10B
# [18] = test system: Escherichia coli; assay: Antimicrobial activity against Escherichia coli DH10B by Etest method in presence of 4 ug/ml Tazobactam; type: functional; settings: K-12 DH10B
# [19] = test system: Pseudomonas luteola; assay: Antimicrobial activity against Pseudomonas luteola LAM expressing blaLUT-1 by Etest method in presence of 2 ug/ml clavulanic acid; type: functional
# [20] = test system: Pseudomonas luteola; assay: Antimicrobial activity against Pseudomonas luteola expressing blaLUT-2 to blaLUT-6 by Etest method in presence of 2 ug/ml clavulanic acid; type: functional
# [21] = test system: Escherichia coli; assay: Antimicrobial activity against Escherichia coli DH10B transfected with pBK-L3 expressing blaLUT-1 by Etest method in presence of 2 ug/ml clavulanic acid; type: functional; settings: K-12 DH10B
# [22] = test system: Escherichia coli; assay: Antimicrobial activity against Escherichia coli DH10B by Etest method in presence of 2 ug/ml clavulanic acid; type: functional; settings: K-12 DH10B
# [23] = substrate: CC(=O)OCC1=C(C(=O)O)N2C(=O)[C@@H](NC(=O)Cc3cccs3)[C@H]2SC1; assay: (§1) Activity of Pseudomonas luteola LAM Beta-lactamase LUT-1
# In short: (§2)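 LUT-1 was purified from E. coli DH5α(pBK-L3) grown for 18 h at 37°C in 2× yeast-tryptone broth with kanamycin 20 μg/ml and amoxicillin 32 μg/ml. Purification used Q Sepharose ion exchange, then Superose 12 gel filtration, with purity checked by SDS-PAGE. Km and kcat were determined by a computerized microacidimetric method, each three times, with coefficients of variation not exceeding 15%.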
# [24] = substrate: CC(C)(O/N=C(\C(=O)N[C@@H]1C(=O)N2C(C(=O)[O-])=C(C[n+]3ccccc3)CS[C@H]12)c1csc(N)n1)C(=O)O; assay: as §1; in short: as §2
# [25] = substrate: CC1(C)S[C@@H]2[C@H](NC(=O)Cc3ccccc3)C(=O)N2[C@H]1C(=O)O; assay: as §1; in short: as §2
# [26] = substrate: CC1(C)S[C@@H]2[C@H](NC(=O)[C@H](C(=O)O)c3ccsc3)C(=O)N2[C@H]1C(=O)O; assay: as §1; in short: as §2
# [27] = substrate: CC1(C)S[C@@H]2[C@H](NC(=O)[C@H](N)c3ccc(O)cc3)C(=O)N2[C@H]1C(=O)O; assay: as §1; in short: as §2
# [28] = substrate: CCN1CCN(C(=O)N[C@@H](C(=O)N[C@@H]2C(=O)N3[C@@H]2SC(C)(C)[C@@H]3C(=O)O)c2ccccc2)C(=O)C1=O; assay: as §1; in short: as §2
# [29] = substrate: CO/N=C(\C(=O)N[C@@H]1C(=O)N2C(C(=O)O)=C(COC(C)=O)CS[C@H]12)c1csc(N)n1; assay: as §1; in short: as §2
# [30] = substrate: CO/N=C(\C(=O)N[C@@H]1C(=O)N2C(C(=O)O)=C(COC(N)=O)CS[C@H]12)c1ccco1; assay: as §1; in short: as §2
# [31] = substrate: C[C@H]1[C@H](NC(=O)/C(=N\OC(C)(C)C(=O)O)c2csc(N)n2)C(=O)N1S(=O)(=O)O; assay: as §1; in short: as §2
# [32] = substrate: CC(=O)OCC1=C(C(=O)O)N2C(=O)[C@@H](NC(=O)Cc3cccs3)[C@H]2SC1; assay: (§3) Ratio of kcat/Km for Pseudomonas luteola LAM Beta-lactamase LUT-1; in short: as §2
# [33] = substrate: CC(C)(O/N=C(\C(=O)N[C@@H]1C(=O)N2C(C(=O)[O-])=C(C[n+]3ccccc3)CS[C@H]12)c1csc(N)n1)C(=O)O; assay: as §3; in short: as §2
# [34] = substrate: CC1(C)S[C@@H]2[C@H](NC(=O)Cc3ccccc3)C(=O)N2[C@H]1C(=O)O; assay: as §3; in short: as §2
# [35] = substrate: CC1(C)S[C@@H]2[C@H](NC(=O)[C@H](C(=O)O)c3ccsc3)C(=O)N2[C@H]1C(=O)O; assay: as §3; in short: as §2
# [36] = substrate: CC1(C)S[C@@H]2[C@H](NC(=O)[C@H](N)c3ccc(O)cc3)C(=O)N2[C@H]1C(=O)O; assay: as §3; in short: as §2
# [37] = substrate: CCN1CCN(C(=O)N[C@@H](C(=O)N[C@@H]2C(=O)N3[C@@H]2SC(C)(C)[C@@H]3C(=O)O)c2ccccc2)C(=O)C1=O; assay: as §3; in short: as §2
# [38] = substrate: CO/N=C(\C(=O)N[C@@H]1C(=O)N2C(C(=O)O)=C(COC(C)=O)CS[C@H]12)c1csc(N)n1; assay: as §3; in short: as §2
# [39] = substrate: CO/N=C(\C(=O)N[C@@H]1C(=O)N2C(C(=O)O)=C(COC(N)=O)CS[C@H]12)c1ccco1; assay: as §3; in short: as §2
# [40] = substrate: C[C@H]1[C@H](NC(=O)/C(=N\OC(C)(C)C(=O)O)c2csc(N)n2)C(=O)N1S(=O)(=O)O; assay: as §3; in short: as §2
molecule,measurement,setting,value
CO/N=C(\C(=O)N[C@@H]1C(=O)N2C(C(=O)[O-])=C(C[N+]3(C)CCCC3)CS[C@H]12)c1csc(N)n1,MIC,[1],0.5 µg/mL
same,MIC,[2],1 µg/mL
same,MIC,[3],0.5 µg/mL
COc1cc(Cc2cnc(N)nc2N)cc(OC)c1OC,Activity,[4],inactive
Cn1nnnc1SCC1=C(C(=O)O)N2C(=O)[C@@H](NC(=O)[C@H](O)c3ccccc3)[C@H]2SC1,Activity,[4],inactive
O=C(N[C@H](CO)[C@H](O)c1ccc([N+](=O)[O-])cc1)C(Cl)Cl,Activity,[1],inactive
CC1(C)S[C@@H]2[C@H](NC(=O)[C@H](N)c3ccc(O)cc3)C(=O)N2[C@H]1C(=O)O [AMOXICILLIN],MIC,[1],4 µg/mL
same,MIC,[2],4 µg/mL
same,MIC,[3],128 µg/mL
same,MIC,[5],4 µg/mL
same,MIC,[6],1 µg/mL
same,MIC,[7],1 µg/mL
same,MIC,[8],4 µg/mL
same,MIC,[9],4 µg/mL
C[C@H]1[C@H](NC(=O)/C(=N\OC(C)(C)C(=O)O)c2csc(N)n2)C(=O)N1S(=O)(=O)O [AZTREONAM],MIC,[1],2 µg/mL
same,MIC,[2],4 µg/mL
same,MIC,[3],2 µg/mL
CO/N=C(\C(=O)N[C@@H]1C(=O)N2C(C(=O)O)=C(COC(C)=O)CS[C@H]12)c1csc(N)n1 [CEFOTAXIME],MIC,[1],1 µg/mL
same,MIC,[2],2 µg/mL
same,MIC,[3],1 µg/mL
same,MIC,[5],< 0.06 µg/mL
same,MIC,[10],1 µg/mL
same,MIC,[11],1 µg/mL
same,MIC,[12],< 0.06 µg/mL
same,MIC,[13],0.06 µg/mL
CO[C@@]1(NC(=O)Cc2cccs2)C(=O)N2C(C(=O)O)=C(COC(N)=O)CS[C@@H]21 [CEFOXITIN],MIC,[1],32 µg/mL
same,MIC,[2],32 µg/mL
same,MIC,[3],4 µg/mL
same,MIC,[5],4 µg/mL
CC(C)(O/N=C(\C(=O)N[C@@H]1C(=O)N2C(C(=O)[O-])=C(C[n+]3ccccc3)CS[C@H]12)c1csc(N)n1)C(=O)O [CEFTAZIDIME],MIC,[1],0.5 µg/mL
same,MIC,[2],0.5 µg/mL
same,MIC,[3],1 µg/mL
same,MIC,[5],0.125 µg/mL
same,MIC,[10],0.25 µg/mL
same,MIC,[11],0.25 µg/mL
same,MIC,[12],0.25 µg/mL
same,MIC,[13],0.5 µg/mL
CC(=O)OCC1=C(C(=O)O)N2C(=O)[C@@H](NC(=O)Cc3cccs3)[C@H]2SC1 [CEPHALOTHIN],MIC,[1],64 µg/mL
same,MIC,[2],128 µg/mL
same,MIC,[3],32 µg/mL
same,MIC,[5],4 µg/mL
O=C(O)c1cn(C2CC2)c2cc(N3CCNCC3)c(F)cc2c1=O [CIPROFLOXACIN],MIC,[14],0.032 µg/mL
C[C@@H](O)[C@H]1C(=O)N2C(C(=O)O)=C(SCCNC=N)C[C@H]12 [IMIPENEM ANHYDROUS],MIC,[1],0.25 µg/mL
same,MIC,[2],0.25 µg/mL
CCn1cc(C(=O)O)c(=O)c2ccc(C)nc21 [NALIDIXIC ACID],Activity,[4],inactive
same,MIC,[14],16 µg/mL
CCN1CCN(C(=O)N[C@@H](C(=O)N[C@@H]2C(=O)N3[C@@H]2SC(C)(C)[C@@H]3C(=O)O)c2ccccc2)C(=O)C1=O [PIPERACILLIN],MIC,[1],2 µg/mL
same,MIC,[2],2 µg/mL
same,MIC,[3],8 µg/mL
same,MIC,[5],1 µg/mL
same,MIC,[15],1 µg/mL
same,MIC,[16],1 µg/mL
same,MIC,[17],1 µg/mL
same,MIC,[18],1 µg/mL
CC1(C)S[C@@H]2[C@H](NC(=O)[C@H](C(=O)O)c3ccsc3)C(=O)N2[C@H]1C(=O)O [TICARCILLIN],MIC,[1],8 µg/mL
same,MIC,[2],8 µg/mL
same,MIC,[3],256 µg/mL
same,MIC,[5],2 µg/mL
same,MIC,[19],4 µg/mL
same,MIC,[20],2 µg/mL
same,MIC,[21],16 µg/mL
same,MIC,[22],2 µg/mL
B1,Km,[23],21 µM
same,kcat,[23],543 s⁻¹
same,Km,[24],35 µM
same,kcat,[24],1.3 s⁻¹
same,Km,[25],8 µM
same,kcat,[25],31 s⁻¹
same,Km,[26],14 µM
same,kcat,[26],5 s⁻¹
same,Km,[27],20 µM
same,kcat,[27],21 s⁻¹
same,Km,[28],7 µM
same,kcat,[28],8 s⁻¹
same,Km,[29],86 µM
same,kcat,[29],452 s⁻¹
same,Km,[30],24 µM
same,kcat,[30],286 s⁻¹
same,Km,[31],40 µM
same,kcat,[31],1.5 s⁻¹
same,kcat/Km,[32],2.59e+07 M⁻¹ s⁻¹
same,kcat/Km,[33],40000 M⁻¹ s⁻¹
same,kcat/Km,[34],3.87e+06 M⁻¹ s⁻¹
same,kcat/Km,[35],360000 M⁻¹ s⁻¹
same,kcat/Km,[36],1.05e+06 M⁻¹ s⁻¹
same,kcat/Km,[37],1.14e+06 M⁻¹ s⁻¹
same,kcat/Km,[38],5.25e+06 M⁻¹ s⁻¹
same,kcat/Km,[39],1.19e+07 M⁻¹ s⁻¹
same,kcat/Km,[40],40000 M⁻¹ s⁻¹

# — ChEMBL document CHEMBL1212770, “Molecular and biochemical characterization of the natural chromosome-encoded class A beta-lactamase from Pseudomonas luteola” (Antimicrob Agents Chemother, 2010)
